In experiment [1] the target is Thymidylate synthase (Mus musculus, UniProt P07607). Nature of the experiment: Competitive inhibition of purified mouse Ehrlich ascites tumor cell thymidylate synthetase using 5-[3H]-2'-deoxyuridine 5'-phosphate as substrate after 7 mins by double reciprocal plot method. The essentials: (§1)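 Thymidylate synthetase was purified from E. coli, calf thymus or Ehrlich ascites tumor cells. Inhibition constants came from double-reciprocal plots of velocity against substrate concentration. Each plot used five substrate concentrations and at least two inhibitor concentrations.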
Thymidylate synthase (Mus musculus, UniProt P07607), sequence (P07607 whole entry): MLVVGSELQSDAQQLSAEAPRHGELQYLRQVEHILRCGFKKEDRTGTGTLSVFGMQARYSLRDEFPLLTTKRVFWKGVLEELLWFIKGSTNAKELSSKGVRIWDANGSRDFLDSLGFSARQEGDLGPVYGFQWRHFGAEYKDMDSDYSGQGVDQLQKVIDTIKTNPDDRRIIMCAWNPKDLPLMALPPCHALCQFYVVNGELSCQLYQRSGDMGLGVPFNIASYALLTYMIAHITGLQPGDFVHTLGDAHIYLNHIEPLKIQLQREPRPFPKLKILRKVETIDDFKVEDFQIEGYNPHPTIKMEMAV

For experiment [2], the target named is T1, Thymidylate synthase (Bos taurus, UniProt Q2TA32). Briefly: Competitive inhibition of purified calf thymus thymidylate synthetase using 5-[3H]-2'-deoxyuridine 5'-phosphate as substrate after 7 mins by double reciprocal plot method. The essentials: as §1
T1 sequence (Q2TA32 whole entry): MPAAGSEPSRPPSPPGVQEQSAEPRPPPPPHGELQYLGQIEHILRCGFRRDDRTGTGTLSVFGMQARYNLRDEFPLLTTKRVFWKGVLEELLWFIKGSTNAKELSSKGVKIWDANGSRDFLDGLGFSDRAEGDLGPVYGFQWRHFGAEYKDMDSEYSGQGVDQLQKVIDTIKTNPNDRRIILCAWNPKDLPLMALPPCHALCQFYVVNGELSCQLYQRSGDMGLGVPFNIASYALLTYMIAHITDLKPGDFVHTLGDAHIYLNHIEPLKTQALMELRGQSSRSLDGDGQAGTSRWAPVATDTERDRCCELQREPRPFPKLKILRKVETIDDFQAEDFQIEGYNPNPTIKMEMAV
Experiment [3] in a line: Competitive inhibition of purified Escherichia coli thymidylate synthetase using t5-[3H]-2'-deoxyuridine 5'-phosphate as substrate after 7 mins by double reciprocal plot method. The essentials: as §1
Experiment [4] in a line: Ratio of Ki for purified mouse Ehrlich ascites tumor cell thymidylate synthetase to Ki for purified calf thymus thymidylate synthetase.
Experiment [5] deals with T1, Thymidylate synthase. Nature of the experiment: Noncompetitive inhibition of purified calf thymus thymidylate synthetase using 5-[3H]-2'-deoxyuridine 5'-phosphate as substrate after 7 mins by double reciprocal plot method. The essentials:
as §1

Usually Ki stands for the equilibrium dissociation constant of an inhibitor or competing ligand from its target. Low values mean higher affinity, high ones lower affinity. As to `O=c1ccn([C@H]2C[C@H](O)[C@@H](COP(=O)(O)O)O2)c(=O)[nH]1` [DEOXYURIDINE MONOPHOSPHATE], the Ki on Thymidylate synthase [1] worked out at 6.5 µM; at Thymidylate synthase [2], 8 µM; in experiment [3] it was 7.6 µM.
Regarding `CN(C)Cc1cn([C@H]2C[C@H](O)[C@@H](COP(=O)(O)O)O2)c(=O)[nH]c1=O`, the Ki on Thymidylate synthase [1] is 73 µM; on Thymidylate synthase [2] it was 110 µM; in experiment [3], 90 µM.
Regarding `CN(C)CCNCc1cn([C@H]2C[C@H](O)[C@@H](COP(=O)(O)O)O2)c(=O)[nH]c1=O`, the Ratio Ki in experiment [4] stood at 4. For the same compound, the Ki on Thymidylate synthase [1] worked out at 14 µM; at Thymidylate synthase [2], 3.1 µM; in experiment [3] it was 6 µM.
Regarding `O=c1[nH]c(=O)n([C@H]2C[C@H](O)[C@@H](COP(=O)(O)O)O2)cc1CN1CCCC1`, the Ki at Thymidylate synthase [5] came to 43 µM; at Thymidylate synthase [1] it was 27 µM; in experiment [3], 56 µM.

The record behind these values is ChEMBL document CHEMBL3244410, “Thymidylate synthetase inhibitors. Synthesis of N-substituted 5-aminomethyl-2'-deoxyuridine 5'-phosphates” (J Med Chem, 1977).
